From PubChem BioAssay
Most compounds without a hit are left out; they make up all but 3.4% or so of the library.
MEKK3 PB1 HTS – modulators of MEKK3-MEK5 PB1 binding, primary screen, biochemical, wildtype MEKK3, multiplex bead flow cytometry, Alexa488-MEK5 | AID 1529, 2009 | bead-based flow cytometry, Alexa488-MEK5 binding to MEKK3; actives lie on both sides; 0 = blocked by unlabeled MEK5, 100 = vehicle | Mitogen-activated protein kinase kinase kinase 3 (Homo sapiens), Q99759 | hit rate 1.4% among 290,000 | binding response (% of control), % at 10 µM;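 active means binding response more than 3 SD above or below the average of its plate-row segment, actives on both sides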;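 further: Alexa488 bead fluorescence after subtracting the streptavidin-only scavenger bead signal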
MEKK2 WT-MEK5 – modulators of MEK5 binding to wildtype MEKK2, primary screen, biochemical, multiplex bead flow cytometry, Alexa488-MEK5; Alexa488-MEK5 binding to MEKK2 WT; actives lie on both sides; binding response (% of control), % at 10 µM; hit rate 1.1% among 290,000; in the data active means binding response below about 67% or above about 130%
IMP-1 inh-1 – IMP-1 metallo-beta-lactamase inhibitors, primary screen, biochemical, epi-absorbance readout, Pseudomonas aeruginosa enzyme; purified IMP-1, nitrocefin hydrolysis, epi-absorbance fluorescence; metallo-beta-lactamase IMP-1 (Pseudomonas aeruginosa); inhibition, % at 5.6 µM; AID 1556, 2009; hit rate 0.45% among 290,000;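 active means inhibition above the mean plus 3 SD of all compounds in the same screening run, cut at about 4.5% in these data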;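 further: 0% = IMP-1 with DMSO and 100% = DMSO wells lacking enzyme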
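Assay system: purified recombinant IMP-1 beta-lactamase. Input: IMP-1 0.2 nM before substrate addition. Buffer or medium: Zinc- and detergent-supplemented HEPES buffer, pH 7.1. Schedule: 25 °C, 15 min preincubation, 25 min reaction. Signal: Epi-absorbance fluorescence, 480 nm excitation, 530 nm emission. Evaluation: percent inhibition from optical density relative to buffer-blank wells.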
MEKK2mut PB1 HTS – MEK5 binding signal on mutant MEKK2 PB1, primary screen, biochemical, multiplex bead flow cytometry, Alexa488-MEK5; AID 1530, 2009; Alexa488-MEK5 binding to MEKK2 mutant; percent response, % at 10 µM; hit rate 0.35% among 290,000; in the data active means percent response above about 24%, passing the limit was not always enough
VIM-2 inhibitor – VIM-2 metallo-beta-lactamase inhibitors, primary screen, biochemical, epi-absorbance readout, Pseudomonas aeruginosa enzyme; purified VIM-2, nitrocefin hydrolysis, epi-absorbance fluorescence; hit rate 0.89% among 290,000; inhibition, % at 5.6 µM;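 active means inhibition above the mean of all tested compounds plus 3 SD, cutoff set per screening run, cut at about 7.5% in these data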;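 further: red hydrolysis product quenches plate fluorescence so inhibitors raise well fluorescence; 0% = enzyme with DMSO and 100% = DMSO without enzyme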
IMP-1 inh-2 – IMP-1 metallo-beta-lactamase inhibitors, confirmation, selectivity assay for selective VIM-2 inhibitor project, biochemical, epi-absorbance readout, triplicate; inhibition, % at 5.6 µM; 1,300 tested, under 10 active; purified IMP-1, nitrocefin hydrolysis, epi-absorbance fluorescence; shares compounds with VIM-2 inhibitor; AID 1856, 2009; call rule not given here;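 further: 0% = enzyme with vehicle and 100% = vehicle without enzyme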
VIM-2 FRET inh – VIM-2 inhibitors in FRET format, confirmation, artefact control for selective VIM-2 inhibitor project, biochemical, epi-absorbance artifact exclusion. AID 1857, 2009. inhibition, % at 5.6 µM. hit rate 23% among 1,300. shares compounds with VIM-2 inhibitor. purified VIM-2, CCF2 FRET substrate hydrolysis;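 active means inhibition above the mean of all tested compounds plus 3 SD, cut at about 19% in these data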;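 further: 0% = VIM-2 plus DMSO and 100% = no enzyme wells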
TEM-1 counter – TEM-1 serine beta-lactamase inhibitors, counter-screen for VIM-2 inhibitor project, biochemical, epi-absorbance, HTS | AID 1866, 2009 | Purified TEM-1, nitrocefin hydrolysis, epi-absorbance fluorescence | inhibition, % at 5.6 µM | shares compounds with VIM-2 inhibitor | hit rate 3% among 1,300;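 active means inhibition above that campaign's mean inhibition plus 3 SD, cut at about 0.46% in these data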;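 further: 0% = TEM-1 with DMSO and 100% = TEM-1 with 100 µM potassium clavulanate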
Target sequence (P62593 whole entry, looked up): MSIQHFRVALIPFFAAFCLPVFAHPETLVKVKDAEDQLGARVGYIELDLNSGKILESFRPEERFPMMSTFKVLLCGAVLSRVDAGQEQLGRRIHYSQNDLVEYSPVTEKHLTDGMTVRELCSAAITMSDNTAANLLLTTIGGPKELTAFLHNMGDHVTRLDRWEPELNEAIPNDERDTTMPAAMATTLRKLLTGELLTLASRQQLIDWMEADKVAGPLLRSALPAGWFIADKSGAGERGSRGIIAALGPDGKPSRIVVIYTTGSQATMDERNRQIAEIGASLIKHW
VIM-2 confirm 2 – VIM-2 metallo-beta-lactamase inhibitors, confirmation, biochemical, epi-absorbance, hits shared with IMP-1 screen; shares compounds with VIM-2 inhibitor; purified VIM-2, nitrocefin hydrolysis; inhibition, % at 5.6 µM; hit rate 96% among 1,300;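 active means inhibition of the VIM-2 beta-lactamase enzyme above about 11% from the earlier first-round screen, limit read from the data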;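 further: 0% = VIM-2 with DMSO and 100% = buffer wells without enzyme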
The depositor's hits bear a star; nt = not tested or not shown.

SMILES	MEKK3 PB1 HTS	MEKK2 WT-MEK5	IMP-1 inh-1	MEKK2mut PB1 HTS	VIM-2 inhibitor	IMP-1 inh-2	VIM-2 FRET inh	TEM-1 counter	VIM-2 confirm 2
COc1cc(CCC(=O)OCC(=O)Nc2ccc3c(c2)OCO3)cc(OC)c1OC	100.0	99.0	-3.1	0.0	-4.3	nt	nt	nt	nt
COc1cc(/C=N/N(CCO)C2=NS(=O)(=O)c3ccccc32)cc(OC)c1OC	104.0	109.0	-4.9	9.0	12.2*	-2.8	-3.6	-6.2	21.4*
CN1CCN(c2cc(N3CCN(C(=O)c4ccco4)CC3)c3c4c(onc24)-c2ccccc2C3=O)CC1	84.0	89.0	-0.1	5.0	16.8*	-2.2	-12.3	-10.4	24.0*
CN(CCO)c1ccc(-c2n[nH]c(=O)c3ccccc23)cc1[N+](=O)[O-]	101.0	103.0	-3.9	3.0	16.2*	-2.8	-2.6	-6.0	26.7*
Cc1cc(C)cc(OCC(=O)OC/C(O)=C(\C#N)c2nc3ccccc3[nH]2)c1	93.0	91.0	1.2	-3.0	13.9*	-2.8	-8.4	-4.1	5.3
c1ccc(N2CCN(c3nc(-c4ccccn4)nc4ccccc34)CC2)cc1	106.0	108.0	-4.8	7.0	42.0*	-4.4	-46.6	-5.1	63.6*
COc1cccc(CNC(=O)C2CCCN(c3nn4c(=O)cc(C)nc4s3)C2)c1OC (stereo not drawn)	97.0	98.0	-3.4	-2.0	-3.8	nt	nt	nt	nt
COc1ccc(NC(=O)NCCCCc2ccccc2)cc1	95.0	98.0	-1.7	-4.0	-2.8	nt	nt	nt	nt
Cc1ccc2c(c1)c1c3n2CCN(C(=O)CN2CCN(C)CC2)C3CCC1 (stereo not drawn)	105.0	126.0	-0.6	16.0	3.1	nt	nt	nt	nt
CCC(=O)Nc1nc2ccc3sc(C)nc3c2s1	106.0	103.0	-2.8	1.0	6.5	nt	nt	nt	nt
Cc1c(C(=O)N2CCN(CCc3ccccn3)CC2)oc2ccc(F)cc12	100.0	101.0	-1.2	3.0	-3.9	nt	nt	nt	nt
CCn1c2ccccc2c2nnc(SCCN3CCCCC3)nc21	105.0	110.0	-4.3	5.0	19.1*	-1.0	2.3	-0.8	21.5*
c1ccc(CNc2c3ccccc3nc3ccccc23)cc1	95.0	119.0	-1.6	7.0	21.6*	-3.1	0.6	-5.2	32.0*
O=C(Nc1c(Cl)cc(Cl)cc1C(=O)NCC1CCCO1)c1ccco1 (stereo not drawn)	100.0	105.0	0.2	4.0	-1.6	nt	nt	nt	nt
C=CC[N+](C)(C)CCN1C(=O)C2C(c3ccccc3)C=CC(c3ccccc3)C2C1=O (stereo not drawn)	58.0	76.0	2.6	-10.0	2.4	nt	nt	nt	nt
CCSc1nnc(-c2ccncc2)o1	96.0	90.0	-3.3	-2.0	0.2	nt	nt	nt	nt
N#C/C(=C(/O)CCl)c1nc2ccccc2[nH]1	77.0	84.0	0.3	-10.0	49.7*	-2.7	-12.2	-6.8	35.8*
CCOC(=O)c1ccc2ncc(C(=O)OCC)c(NCCN3CCOCC3)c2c1	103.0	108.0	-2.6	2.0	-1.3	nt	nt	nt	nt
CCc1cc2c(CN3CCN(CCO)CC3)cc(=O)oc2cc1O	110.0	105.0	-3.0	7.0	17.6*	-3.4	-19.1	-7.5	24.6*
C=C(C)C1CC=C(C)/C(=N/NC(=O)c2ccc(NC(=O)CCC)cc2)C1 (stereo not drawn)	94.0	93.0	-2.1	-3.0	-2.2	nt	nt	nt	nt
COc1ccc(-c2nc(C#N)c(NCCCN(C)C)o2)cc1OC	96.0	101.0	2.9	-3.0	12.2*	-2.3	1.2	-5.8	27.2*
